Screens: PubChem BioAssay, Sanford-Burnham Center for Chemical Genomics
The list is not random: actives were taken first. Their share in the collection is about 3.9%.
UPR CHOP act: activators of apoptotic CHOP UPR arm, primary screen, cell-based, CHO-CHOP luciferase reporter, luminescence, uHTS; UPR activation; percent of tunicamycin response over DMSO baseline; activation, % at 10 µM; actives 0.34% (n = 330,000); AID 449763, 2010;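 active = at 10 µM dose, activation of 40% or more, normalized to positive control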;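 also: 100% = tunicamycin at 10 µg/mL and 0% = DMSO alone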
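Assay system: CHO-CHOP cells, stable luciferase reporter of PERK-eIF2a-CHOP signalling / Buffer or medium: F12 plus 10% serum / Compound dosing: one dose, 10 µM in 0.5% DMSO / Times: 6 h compound treatment, 37 °C / Technique: luciferase luminescence / Read-out: % reporter activation, DMSO baseline versus tunicamycin full activation / Benchmarks: tunicamycin and DMSO controls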
tim23-1 inh: growth inhibitors of tim23-1 mutant yeast, primary screen, luminescence, uHTS; S. cerevisiae tim23-1 growth, BacTiter-Glo luminescence, 24 h; actives 1.3% (n = 330,000); inhibition, % at 20 µM;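 active = growth inhibition of the mutant yeast at or above 50%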;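 also: temperature-sensitive mutant grown at 25 °C; plate controls were DMSO-treated mutant yeast for no effect and medium wells lacking yeast for full effect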
UPR XBP1 act: activators of adaptive XBP1 UPR arm, primary screen, cell-based, CHO-XBP1 luciferase reporter, luminescence, uHTS; IRE1-XBP1 UPR activation; percent of tunicamycin response, DMSO as zero; activation, % at 20 µM; actives 0.33% (n = 330,000);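 active = versus positive control, 20 µM dose yields 30% or more activation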;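 also: 100% = tunicamycin at 10 µg/mL and 0% = DMSO only wells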
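Material: CHO cell line with stable XBP1 luciferase reporter; buffer or medium: F12 medium containing 10% fetal bovine serum; compound: single point, 20 µM final compound, 1% DMSO; incubation: 6 h treatment, 37 °C; measured by: glow luminescence from Steady-Glo reagent; evaluation: activation, % of tunicamycin; control set: tunicamycin high, DMSO low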
TIM10 inh: growth inhibitors of isogenic TIM10 control yeast, primary screen, counter-screen for tim10-1 yeast inhibitor project, luminescence, uHTS; S. cerevisiae TIM10 strain growth, BacTiter-Glo luminescence, 24 h; actives 1.4% (n = 330,000); AID 463195, 2010; inhibition, % at 10 µM;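 active = inhibition of 40% or more at the single tested concentration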;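 also: wild-type TIM10 isogenic control strain grown at permissive 25 °C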
tim10-1 inh: growth inhibitors of tim10-1 mutant yeast, primary screen, luminescence, uHTS; S. cerevisiae tim10-1 ts strain growth, BacTiter-Glo, 24 h; inhibition, % at 20 µM; actives 2.2% (n = 330,000); AID 463190, 2010;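 active = inhibition of at least 40%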;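 also: mutant grown at 25 °C; 0% = DMSO wells with yeast and 100% = wells holding no yeast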
tim10-1 confirm: growth inhibitors of tim10-1 mutant yeast, confirmation, single concentration, luminescence, S. cerevisiae; shares compounds with tim10-1 inh; S. cerevisiae tim10-1 ts strain growth, BacTiter-Glo, 24 h; inhibition, % at 20 µM; actives 56% (n = 7,400); AID 463213, 2010;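 active = inhibition of yeast growth at or above a set limit in either of two repeat tests at 20 µM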;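 also: tim10-1 mutant grown at permissive 25 °C to find synthetic lethal compounds; 0% = DMSO yeast wells and 100% = medium wells without yeast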
Active calls of the source: *; · = no result shown.

SMILES	UPR CHOP act	tim23-1 inh	UPR XBP1 act	TIM10 inh	tim10-1 inh	tim10-1 confirm
COC(CNC(=O)c1cnn2c(C)c(Cc3ccccc3)c(C)nc12)OC	-1	26	-1	-2	40*	24
COCCN(C(=O)COC(=O)/C=C/c1cccc(C(F)(F)F)c1)c1c(N)n(CC(C)C)c(=O)[nH]c1=O	2	6	2	-8	4	·
CCOC(=O)c1ccc(NC(=O)CC2OCCN(CC)C2=O)cc1 (configuration not stated)	-1	35	-2	34	50*	62*
Cc1cc(C)c(S(=O)(=O)c2ccccc2)c(OC(=O)c2c(Cl)cc(Cl)cc2Cl)n1	2	-15	2	36	41*	36*
Cc1onc(-c2c(F)cccc2Cl)c1C(=O)Nc1ccc(Cl)c(S(=O)(=O)N(C)C)c1	0	22	-3	16	22	·
COCCNC(=O)/C(C#N)=C/C(C)=C/c1ccccc1	0	42	3	17	53*	42*
O=C(c1ccco1)N1CCN(C(=O)c2ccc(CS(=O)c3ccc(Cl)cc3)o2)CC1 (configuration not stated)	1	-7	-4	-1	3	·
c1ccc(-c2cc(-c3nnco3)c3ccccc3n2)nc1	1	1	3	-11	40*	25
Cc1cc(C)n(C(=O)c2ccc([N+](=O)[O-])cc2[N+](=O)[O-])n1	-1	49	1	12	41*	30
CC(=O)N(C(C)=O)c1c(C#N)c(C)n(-c2ccccc2)c1C(=O)c1ccccc1	1	37	-3	20	41*	20
CC(C)(C)C1CCc2onc(C(=O)Nc3ccc(F)cc3F)c2C1 (configuration not stated)	0	41	-2	15	41*	27
O=C(CC1C(=O)NCCN1Cc1cccc(Oc2ccccc2)c1)NCCc1cscn1 (configuration not stated)	-2	20	2	16	42*	28
Cc1cc(C(=O)CCC(=O)N(C)CC(=O)Nc2ccc(OC(F)(F)F)cc2)c(C)s1	0	17	-4	24	3	·
COc1cnc(-c2ccccn2)nc1Sc1ccc(C)cc1	37	35	20	27	44*	26
O=C(NNC(=O)c1ccc(Oc2ccc(C3SCCS3)cc2)o1)c1ccc(Cl)cc1	1	1	-2	-5	0	·
N#Cc1nc(-c2ccccc2)oc1NCc1ccco1	0	35	6	-5	34	·
O=C(c1ccc(F)cc1F)N1CCN(c2ccccn2)CC1	-1	3	12	-3	8	·
CCOc1ccc(Nc2ncnc3c2cnn3-c2ccccc2)cc1	7	-13	3	14	-25	·
Cc1cc(Nc2nc(Cl)c(Cl)cc2Cl)n(-c2ccccc2)n1	3	45	-1	29	45*	34*
Clc1ccc(Cn2ncc3c(NCc4ccco4)ncnc32)c(Cl)c1	4	45	-5	12	42*	25
COc1ccc(C(=O)NC2CCCc3c2cnn3-c2cc(F)cc(F)c2)c(OC)c1OC (configuration not stated)	2	39	-3	12	41*	28*
Nc1nc2c(s1)COc1ccccc1-2	3	1	-2	8	-3	·
C(=N\Nc1ncnc2ccccc12)/c1ccccc1	1	4	-6	-7	-13	·
Cc1ccc(C2C3=C(CC(C)(C)CC3=O)N=C3c4ccccc4C(=O)C32)cc1 (configuration not stated)	0	28	5	17	20	·
CCOc1cccc2sc(N(CCCN(C)C)C(=O)c3ccc(S(=O)(=O)N(C)c4ccccc4)cc3)nc12	5	1	2	11	26	·
SMILES	UPR CHOP act	tim23-1 inh	UPR XBP1 act	TIM10 inh	tim10-1 inh	tim10-1 confirm
COc1cc(CN(C(=O)c2cccs2)C2CCS(=O)(=O)C2)cc(OC)c1OC (configuration not stated)	1	9	-3	-3	15	·
Fc1cccc(CCN2CCNC[C@@H]2CC2CCCCC2)c1	1	8	1	-3	17	·
O=[N+]([O-])c1cccc(C(=NCc2ccccc2)NO)c1	1	3	-3	8	4	·
Cc1cccc(NC(=O)CNC(=O)Cc2ccc3c(c2)OCCO3)c1C	-2	13	-1	8	2	·
Cc1ccc(C)c(S(=O)(=O)N2CCN(C(=O)C3CCN(c4ncnc5sc(C)c(C)c45)CC3)CC2)c1	6	41	4	-70	47*	28
S=C(Nc1ccc2nsnc2c1)N1CCCC1	4	15	-2	26	41*	14
c1ccc(N2CCCCC2)c(Nc2nc3ccccc3n3cnnc23)c1	1	28	3	13	16	·
COc1ccc(OC)c(-c2cc(C(=O)Nc3c(C)nn(Cc4ccccc4)c3C)no2)c1	0	16	1	25	41*	10
NC(=O)c1c(NC(=O)Cc2ccccc2)sc2c1CCN(Cc1ccccc1)C2	2	0	1	5	2	·
O=c1c2ccccc2nc(SCc2ccc([N+](=O)[O-])cc2)n1-c1ccccc1	2	34	3	26	40*	34*
C=C(C)Cn1c(-c2ccncc2)n[nH]c1=S	2	-2	-2	-8	-16	·
COc1ccc(NC(=O)COC(=O)Cc2c(F)cccc2Cl)cc1	-1	18	1	4	43*	24
Cc1cc(NC(=O)c2ccccc2Oc2ccccc2)no1	0	33	-1	39	44*	31*
C[n+]1c(/C=C/c2ccc(O)cc2)ccc2ccccc21	5	27	4	38	18	·
COc1cc(C)c(C)cc1S(=O)(=O)N1CCCCC1c1cccnc1 (configuration not stated)	-2	30	0	11	41*	27
CN(C1=C(N2CCOCC2)C(=O)c2ccccc2C1=O)c1ccccc1	1	42	-1	12	45*	20
CC(C)(C)Nc1nc(Cl)nc(NC(C)(C)C)n1	0	24	3	14	44*	20
CCOc1ccc(/C=C2/C(=O)N(c3ccc(OC)cc3)C(=S)N2CC(=O)OC)cc1OCC	-1	40	3	31	41*	30
S=C(Nc1cccnc1)NC1CCCC1	1	15	0	-9	12	·
Cc1cc(C)cc(N(C(C)C(=O)N2CCCC2)S(C)(=O)=O)c1 (configuration not stated)	1	8	-2	-3	8	·
